High-throughput results deposited in PubChem by Sanford-Burnham Center for Chemical Genomics.
The list is not random: actives were taken first. Their share in the collection is about 2%.
Rpn11 inh: Rpn11 (human) deubiquitinase inhibition; O00487; human 26S proteasome, Ub4-pepOG fluorescence polarization; 20S core pre-blocked with epoxomicin; inhibition, % at 20 µM; 0.59% of 360,000 active;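 active = inhibition at 20 µM, scaled to each plate's controls, above about 33%, limit read from the data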
Target sequence (O00487 whole entry, looked up): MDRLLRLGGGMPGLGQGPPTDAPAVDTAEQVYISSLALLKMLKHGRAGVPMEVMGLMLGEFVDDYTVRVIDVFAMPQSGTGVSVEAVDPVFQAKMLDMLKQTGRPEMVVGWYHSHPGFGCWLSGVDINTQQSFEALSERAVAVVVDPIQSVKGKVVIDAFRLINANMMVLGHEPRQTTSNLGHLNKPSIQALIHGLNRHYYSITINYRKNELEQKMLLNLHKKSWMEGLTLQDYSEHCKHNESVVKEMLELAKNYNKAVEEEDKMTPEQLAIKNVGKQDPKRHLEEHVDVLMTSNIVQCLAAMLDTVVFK
LMPTP block: blocks human LMPTP phosphatase | P24666 | recombinant LMPTP-A, OMFP fluorogenic substrate, fluorescence intensity | inhibition, % at 20 µM | 0.22% of 360,000 active;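 active = compounds that cut the enzyme signal by at least half of the control window in the single-dose screen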
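Material: LMPTP-A; amount: 0.625 nM enzyme; doses: single 20 µM dose; times: reaction 50 min, room temperature, dark; technique: fluorescence intensity of OMFP turnover product; benchmarks: no-enzyme and uninhibited controls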
STEP block: STEP (human) phosphatase inhibition | 0.25% of 360,000 active | inhibition, % at 20 µM | P54829 | recombinant STEP, OMFP fluorogenic substrate, fluorescence;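 active = inhibition at 20 µM, scaled per plate between control wells, above about 37%, limit read from the data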
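System: STEP (striatal-enriched tyrosine phosphatase) enzyme, cell-free; medium: Bis-Tris pH 6.0 buffer with DTT, detergent; dosing: 20 µM, 1% DMSO; times: reaction 20 min, ambient temperature; detection: fluorescence, 480/540 nm; read-out basis: normalized % inhibition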
Scp1 inh: Scp-1 (human) phosphatase inhibition; Q9GZU7; Recombinant Scp1, phosphopeptide, malachite green phosphate absorbance; inhibition, % at 20 µM; 0.88% of 340,000 active; AID 493091;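 active = inhibition above about 50% at 20 µM, limit read from the data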
Target sequence (Q9GZU7 76-261 limits assumed): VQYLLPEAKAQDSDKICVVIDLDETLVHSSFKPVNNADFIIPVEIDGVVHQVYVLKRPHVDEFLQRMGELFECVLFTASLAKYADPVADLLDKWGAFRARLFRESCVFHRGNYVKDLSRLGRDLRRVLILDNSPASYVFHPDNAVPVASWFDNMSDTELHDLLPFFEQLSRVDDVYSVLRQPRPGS
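Test system: SCP-1 phosphatase catalytic domain, residues 76-261; measured by: colorimetric phosphate reagent with accelerator and stabiliser, absorbance at 630 nm; timing: enzyme reaction 45 min at room temperature, colour 5 min, stabilisation 30 min; also added: Phosphorylated 17-residue peptide substrate; compound dosing: one concentration, 20 µM, with 1.0% DMSO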
DNMT1 block: DNMT1 (human) enzyme inhibition | P26358 | DNMT1 molecular beacon, Hinp1I cleavage, fluorescence | inhibition (reported as % activation of signal), % at 10 µM | 0.83% of 360,000 active | AID 588458; in the data active = inhibition above about 50%
Scp-1 conf: Scp-1 (human) inhibition, single-dose confirmed. inhibition, % at 20 µM. AID 540281. 61% of 2,500 active. recombinant SCP-1 catalytic domain, phosphate release, malachite green absorbance. shares compounds with Scp1 inh
Scp-1 MG ctr: colorimetric interference in Scp-1 counter-screen; Colorimetric interference counterscreen, malachite green absorbance 630 nm; shares compounds with Scp1 inh; apparent inhibition (interference), % at 20 µM; 2,500 tested, under 10 active;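 also: compounds added after enzyme reaction finished so only phosphate colour detection is probed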
Scp1 DSF: Scp-1 (human) binding by thermal shift | 25% of 1,500 active | AID 540329 | Recombinant SCP1, Sypro Orange thermal shift Tm | thermal shift relative to vanadate control, % at 40 µM | shares compounds with Scp1 inh;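 active = substances whose mean melting-temperature shift, as a percentage of the reference inhibitor's shift, reaches about 5.3%, limit read from the data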
Large screens that a line does not name were inactive (follow-up assays come after a bar, where shown).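 The calls were made as follows, unless noted: active = inhibition of at least 30% at 20 µM; inactive = the rest.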

CC1(c2ccccc2)NC(=O)N(CC(=O)N2CCN(S(=O)(=O)c3ccccc3[N+](=O)[O-])CC2)C1=O (stereo unspecified)	Scp1 inh 50 | Scp-1 conf inactive | Scp-1 MG ctr inactive
Cc1ccccc1CN1CCN(CC2CC2)CC1CCO (stereo unspecified)	none
Cc1ccc(S(=O)(=O)/N=C2/NC(=O)/C(=C\c3ccco3)S2)cc1	none
CCC(NC(=O)COc1cc2c(c3oc(=O)c(C)c(C)c13)CCC(C)(C)O2)C(=O)O (stereo unspecified)	none
COCc1cc(C)c(C#N)c(=S)[nH]1	Scp1 inh 53 | Scp-1 conf inactive | Scp-1 MG ctr inactive
Cc1coc2c(C)c3oc(=O)c(CCC(=O)N[C@@H](C)C(=O)N[C@@H](Cc4ccccc4)C(=O)O)c(C)c3cc12	STEP block 44, Scp1 inh 104 | Scp-1 conf 64 | Scp-1 MG ctr inactive | Scp1 DSF inactive
Cc1noc(C)c1NC(=O)N(C)C[C@H]1Oc2c(NC(=O)c3ccncc3)cccc2C(=O)N([C@H](C)CO)C[C@@H]1C	Scp1 inh 61 | Scp-1 conf inactive | Scp-1 MG ctr inactive
CCOC(=O)c1c(NC(=O)COC(=O)c2ccc(O)cc2)sc(C(=O)N(C)C)c1C	none
Cc1nc(CNC(=O)c2ccccc2OC2CCN(S(C)(=O)=O)CC2)cs1	Scp1 inh 60.7 | Scp-1 conf inactive | Scp-1 MG ctr inactive
Cc1cccc(Nc2n[nH]c(=S)s2)c1C	Scp1 inh 60 | Scp-1 conf inactive | Scp-1 MG ctr inactive
CCOC(=O)c1c(NC(=O)COC(=O)c2ccc(NC(=O)CC#N)cc2)sc(C(=O)NC)c1C	Scp1 inh 58 | Scp-1 conf 62 | Scp-1 MG ctr inactive | Scp1 DSF inactive
O=C(CN1C(=O)NC2(CCCCC2)C1=O)Nc1nc2c(F)cc(F)cc2s1	none | Scp-1 conf inactive | Scp-1 MG ctr inactive
C[C@H](NC(=O)c1ccco1)C(=O)NNC(=O)c1ccc(F)cc1	Scp1 inh 99.5 | Scp-1 conf inactive | Scp-1 MG ctr inactive
COc1ccc(NC(=O)/C=C/c2ccco2)cn1	none
Nc1ncnc2c1c(-c1ccc(Oc3ccccc3)cc1)cn2C1CCCC1	none
Cc1cccc(NC(=S)NCCN2CCOCC2)c1	none
O=C1NC(=Nc2ccccc2)S/C1=C\c1cccnc1	Scp1 inh 67.4 | Scp-1 conf inactive | Scp-1 MG ctr inactive
O=C(Nc1ccc2c(c1)OCO2)c1ccc2c(c1)S(=O)(=O)c1ccccc1C2=O	none
COc1ccc(C(=O)N2CCCC(C)(C(=O)NS(=O)(=O)C3CC3)C2)cc1 (stereo unspecified)	none (no result: Scp1 inh)
Cc1ccc(S(=O)(=O)N2CCN(C(=O)[C@H](Cc3ccccc3)NC(=O)c3ccco3)CC2)cc1C	none
COc1ccc(N2CCN(C(CNC(C)=O)c3ccc4c(c3)OCO4)CC2)cc1 (stereo unspecified)	none
O=C(CCCSc1nc2ccccc2[nH]1)NC1CCCCC1	none
CCOC(=O)c1sc(NC(=O)C2C3C=CC(C3)C2C(=O)O)nc1C (stereo unspecified)	Scp1 inh 54 | Scp-1 conf 42 | Scp-1 MG ctr inactive | Scp1 DSF inactive
Cc1cc(Cl)ccc1C(O)c1ncc(-c2ccc(F)cc2)[nH]1 (stereo unspecified)	none (no result: Scp1 inh)
COc1ccc(N2CCN(C(CNC(=O)CC(C)(C)C)c3ccc4c(c3)OCO4)CC2)cc1 (stereo unspecified)	Scp1 inh 64 | Scp-1 conf inactive | Scp-1 MG ctr inactive
Cc1noc(C)c1NC(=O)N(C)C[C@H]1Oc2c(NC(=O)NC(C)C)cccc2C(=O)N([C@H](C)CO)C[C@@H]1C	none
COc1ccc(-c2csc3nc(C(C)(C)C)oc(=O)c23)cc1OC	none
COc1ccc(N2CC(C(=O)Nc3nc4ccccc4s3)CC2=O)cc1 (stereo unspecified)	none | Scp-1 conf inactive | Scp-1 MG ctr inactive
O=C(NNC(=O)c1ccccc1Cl)c1cccs1	Scp1 inh 76 | Scp-1 conf inactive | Scp-1 MG ctr inactive
